High-throughput results: PubChem, several laboratories
APJ ag: agonists of human apelin receptor APJ, primary screen, CHO-K1 cells, PathHunter beta-arrestin, luminescence; P35414; 0% DMSO wells, 100% apelin; activation, % at 20 µM; hit rate 0.11% among 330,000; AID 2520, 2010;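 active = activation more than six SD over the plate average, tested at 20 µM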
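Assay system: CHO-K1 APJ beta-arrestin complementation cell line / Compound: single test compound dose, 20 µM final, 1% DMSO / Times: overnight seeding, 90 min compound at 25 °C, 1 h detection / Technique: beta-gal luminescence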
Beta2AR agonist: beta2AR agonists driving receptor internalization, primary screen, cell-based, FAP fluorogen, flow cytometry. Am2.2-beta2AR cells. response, % (no concentration beside the values). hit rate 0.43% among 340,000;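 active = response above a set limit, near 3 SD of response in nonfluorescent compounds, cut at about 42% in these data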
CCR6 antag: CCR6 receptor antagonists, primary screen, cell-based, CHO-K1, luminescence, beta-arrestin, uHTS | C-C chemokine receptor type 6 (Homo sapiens), P51684 | CHO-K1 CCR6 PathHunter beta-arrestin, CCL20-stimulated | inhibition, % at 20 µM | hit rate 0.49% among 340,000 | AID 493098, 2011;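 active = compounds whose inhibition of the agonist-driven luminescence signal at 20 µM reaches about 50%, limit read from the data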;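 note: cells stimulated with CCL20 at 14 nM final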
CXCR6 block: CXCR6 receptor inhibitors, primary screen, cell-based, beta-arrestin, luminescence, CHO-K1 PathHunter, 1536-well; inhibition, % at 20 µM; hit rate 0.36% among 360,000; in the data active = inhibition above about 34%, passing the limit was not always enough;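 note: antagonist mode with CXCL16 agonist at 10 nM final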
Target sequence (O00574 whole entry, looked up): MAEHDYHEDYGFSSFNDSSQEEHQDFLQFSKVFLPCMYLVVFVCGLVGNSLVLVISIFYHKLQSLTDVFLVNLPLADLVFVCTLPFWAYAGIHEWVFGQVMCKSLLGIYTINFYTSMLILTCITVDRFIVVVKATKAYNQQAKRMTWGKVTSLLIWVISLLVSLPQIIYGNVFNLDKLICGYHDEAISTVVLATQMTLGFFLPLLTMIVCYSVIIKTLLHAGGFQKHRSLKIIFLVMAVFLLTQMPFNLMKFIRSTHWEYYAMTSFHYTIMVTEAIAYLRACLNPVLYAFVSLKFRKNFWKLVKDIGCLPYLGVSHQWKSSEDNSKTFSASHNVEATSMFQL
EBI2 block: EBI2 receptor antagonists, beta-arrestin recruitment, primary screen, cell-based, luminescence, 7a,25-OHC stimulation, uHTS; G-protein coupled receptor 183 (Homo sapiens), P32249; 7a,25-OHC stimulated; inhibition, % at 5 µM; hit rate 0.81% among 360,000; in the data active = inhibition above about 38%;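 note: enzyme fragment complementation signal reports receptor beta-arrestin coupling in cells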
APJ antagonist: antagonists of human apelin receptor APJ, primary screen, CHO-K1 cells, beta-arrestin complementation, luminescence; P35414; inhibition, % at 20 µM; hit rate 0.32% among 330,000; AID 2521, 2010;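 active = inhibition above about 40% at 20 µM, limit read from the data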;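 note: cells challenged with 10 nM apelin-13 agonist together with compound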
Numbers stand for hits; . = inactive; / = not tested or not shown. Only some compounds are listed: those with a hit (about 1.8% of all), similar ones and a draw of the others.

SMILES	APJ ag	Beta2AR agonist	CCR6 antag	CXCR6 block	EBI2 block	APJ antagonist
COc1ccc(NC(=S)Nc2ccc(Oc3ccccc3)cc2)cc1	.	.	.	.	.	.
COC(=O)CCSc1cc(NCCOC(C)=O)c([N+](=O)[O-])c2nonc12	.	61.5	.	.	.	.
COc1cc(/C=C/C(=O)/C=C(O)/C=C/c2ccc(O)c(OC)c2)ccc1O	.	.	54	.	.	.
O=C(N/N=C/c1coc2ccccc2c1=O)c1cn(-c2ccccc2)nc1-c1ccccc1	.	57	.	.	.	.
Cc1cccc(NC(=S)NC(=O)c2cc(-c3ccccc3)nc3ccccc23)c1	.	.	.	.	.	.
Cc1ccc(O)c(C2=NNC(c3ccc(Cl)cc3)C2)c1 (configuration not stated)	.	.	.	.	.	70
CCN1CCN(CCCNC(=O)c2ccc(/C=C3/Sc4ccccc4N(Cc4ccccc4F)C3=O)cc2)CC1	.	47	.	.	.	.
CC(=C/C(=O)O)/C=C/c1ccc([N+](=O)[O-])cc1	/	52	.	.	.	/
O=C(Oc1ccc(Br)cc1C(=O)/C=C/c1ccccc1F)c1ccco1	.	58	.	.	.	.
Cc1nn(-c2nc3ccccc3s2)c(N)c1-c1ccccc1	.	.	.	.	.	.
Cc1cn(CC(=O)N(C)Cc2ccco2)c(=O)[nH]c1=O	/	.	.	.	.	/
O=C1/C(=C/c2ccc(O)c([N+](=O)[O-])c2)SC(=S)N1Cc1ccccc1	.	.	54.3	43.8	.	50.3
CC1=NN(C(N)=S)C(=O)C1N=Nc1ccccc1O (configuration not stated)	.	.	.	.	.	.
COc1ccccc1COCC(O)CN(Cc1ccco1)Cc1ccccc1O (configuration not stated)	.	.	88	.	.	.
O=C(Nc1ccccc1)C1=C(c2ccccc2)S(=O)(=O)CCS1(=O)=O	/	.	51	.	.	/
COc1cccc(C(=O)NNS(=O)(=O)c2ccccc2)c1	/	/	/	.	.	/
COCCN=c1scc(-c2ccc3c(c2)NC(=O)CO3)n1/N=C(\C)c1ccc(O)cc1	.	.	/	56	.	.
CN(C)c1cccc(C(=O)OCCCC(=O)c2ccc(F)cc2)c1	.	.	.	.	.	.
CCOc1cc(CNCc2ccncc2)cc(Br)c1OCc1ccc(F)cc1	.	.	.	.	58.5	.
CC1CCCCc2nc3c(c(=O)n21)CCCC3 (configuration not stated)	/	/	/	.	.	/
C[C@H](CO)N1C[C@H](C)[C@@H](CN(C)C(=O)Nc2ccc(C(F)(F)F)cc2)Oc2c(NC(=O)Nc3ccc(C(F)(F)F)cc3)cccc2C1=O	.	.	.	.	43.2	.
CN1/C(=C/C=C/c2n(C)c3cc([N+](=O)[O-])c([N+](=O)[O-])cc3[n+]2C)C(C)(C)c2ccccc21	/	/	/	48.5	.	/
COc1ccc(C[C@H]2c3cc(O)c(OC)cc3CC[N+]2(C)[O-])cc1O (some centres not stated)	.	.	59.0	.	.	.
COc1ccccc1N1CCN(S(=O)(=O)CCNC(=O)CCCc2ccccc2)CC1	.	.	.	.	.	.
C=C(C)[C@@H]1C2=CC(C(=O)OC)=C(C[C@H](C(=C)C)[C@H]3O[C@H]3C3=C[C@H]1OC3=O)O2	/	/	/	.	.	/
SMILES	APJ ag	Beta2AR agonist	CCR6 antag	CXCR6 block	EBI2 block	APJ antagonist
Cc1nnc(N=c2ssnc2Cl)o1	.	.	55.9	.	41.1	.
CN1C(=O)/C(=C/c2ccc(O)c([N+](=O)[O-])c2)NC1=S	.	.	.	.	.	44.8
COc1cc(/C=N/n2c(-c3ccc4c(c3)NC(=O)CO4)csc2=Nc2cccc(C)c2)ccc1O	.	.	.	.	52	.
CCCCOc1ccc(C2/C(=C(/O)c3ccc4c(c3)CC(C)O4)C(=O)C(=O)N2CCCN2CCOCC2)cc1OC (configuration not stated)	.	.	.	.	.	.
CCCc1nc2oc3c(NCC4CCCO4)ncnc3c2c2c1COC(C)(C)C2 (configuration not stated)	.	.	.	.	.	.
Cc1ccccc1N=Nc1ccc(O)c2ncccc12	/	.	.	.	.	/
O=C1CCc2cc(S(=O)(=O)NCCC(=O)NC3CCCCC3)ccc2N1	.	.	.	.	.	.
CC1(C)CC2(C)OC2C2(C1)N=NC(=Nc1ccccc1)O2 (configuration not stated)	/	/	/	.	.	/
COc1cc2oc3ccc(C#Cc4ccccn4)cc3c(=O)c2cc1OC	.	71	.	.	.	.
CCc1nc2ccc(C(=O)NCCCN3CCCC3=O)cn2c1N(C)C(=O)Nc1ccccc1OC	/	/	/	.	.	/
Cn1c(NCCc2ccncc2)nc2cc(-c3cccc(C(F)(F)F)c3)sc2c1=O	/	/	/	.	.	/
COc1ccc(C(=O)N=c2sc3c(C)ccc(OC)c3n2C)cc1OC	.	47.4	.	.	.	.
Cc1cc(NC(=O)CN2C(=O)NC3(CCCCC3)C2=O)ccc1N1CCCC1	.	.	.	.	.	.
O=C1/C(=C\c2ccccc2)CN(C(=O)CCN2CCCCC2)C/C1=C/c1ccccc1	/	.	81.9	66.4	52.3	/
CCc1ccc2nc(SCC(=O)N3CC(=O)Nc4ccccc43)c(C#N)cc2c1	.	.	.	.	48.5	.
CC(=O)Nc1cc(-c2cccc(F)c2)cn2c(-c3ccccc3)cnc12	/	/	/	.	.	/
COc1ccc(C(=O)/C(C#N)=N/Nc2ccc([N+](=O)[O-])cc2)cc1	.	46.5	76.3	66.7	.	72.6
CC(C)(C)Nc1nc(Cl)nc(N(C#N)CN2C(=O)c3ccccc3S2(=O)=O)n1	.	45	.	.	.	.
COc1ccc(Cl)cc1NC(=O)CN(C)C(=O)CCc1nc2ccccc2c(=O)[nH]1	.	.	.	.	.	.
CCn1c(SCC(N)=O)nnc1-c1ccco1	.	.	.	.	.	.
Cc1ccc(C(=O)O/N=C\c2ccc(N3CCOCC3)c([N+](=O)[O-])c2)cc1	.	.	.	.	.	.
CN(CC(=O)N1CCN(c2cccc(Cl)c2)CC1)S(=O)(=O)c1cccs1	.	53.0	.	.	.	.
Cc1ccc(C)c(S(=O)(=O)N2CCCC2CNC(=O)C(=O)NC2CCCC2)c1 (configuration not stated)	.	60.6	.	.	.	.
CC(C)(C)C1=CC(=Nc2ccccc2N)C=C(C(C)(C)C)C1=O	.	.	67	.	.	.
